In brackets after ≈: the same amount, converted by molar mass.
Columns and labels:
[1] = Antifungal activity against Saccharomyces cerevisiae measured after 24 hrs by two-fold serial dilution method; format: functional
How it was run: (§1)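 MIC by two-fold serial broth microdilution in 96-well plates, following NCCLS recommendations. Chloromycin, norfloxacin and fluconazole serve as reference drugs. The MIC is read as the lowest concentration that inhibits growth, in µg/mL.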

Escherichia coli = experiment: Antibacterial activity against Escherichia coli JM109 measured after 24 hrs by two-fold serial dilution method; format: functional; settings: JM109, 24 h; how it was run: as §1
Salmonella typhi = experiment: Antibacterial activity against Salmonella typhi measured after 24 hrs by two-fold serial dilution method; format: functional, Salmonella enterica subsp. enterica serovar Typhi; settings: Salmonella enterica
How it was run: (§2)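 Two-fold serial dilution in 96-well microtest plates following NCCLS guidance (micro broth dilution). Chloromycin and norfloxacin serve as positive controls. MIC is reported in µg/mL.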

Bacillus subtilis = experiment: Antibacterial activity against Bacillus subtilis measured after 24 hrs by two-fold serial dilution method; format: functional; how it was run: as §1
Staphylococcus aureus [2] = experiment: Antibacterial activity against Staphylococcus aureus ATCC 25923 measured after 24 hrs by two-fold serial dilution method; format: functional; settings: ATCC 25923, 24 h; how it was run: as §1
Aspergillus flavus = experiment: Antifungal activity against Aspergillus flavus measured after 24 hrs by two-fold serial dilution method; format: functional; how it was run: as §1
Micrococcus luteus = experiment: Antibacterial activity against Micrococcus luteus ATCC 4698 measured after 24 hrs by two-fold serial dilution method; format: functional; settings: NCTC 2665, 24 h; how it was run: as §1
Staphylococcus aureus [3] = experiment: Antibacterial activity against methicillin-resistant Staphylococcus aureus N315 measured after 24 hrs by two-fold serial dilution method; format: functional; settings: N315, 24 h; how it was run: as §2
Pseudomonas aeruginosa = experiment: Antibacterial activity against Pseudomonas aeruginosa measured after 24 hrs by two-fold serial dilution method; format: functional; how it was run: as §1
Proteus vulgaris = experiment: Antibacterial activity against Bacillus proteus ATCC 13315 measured after 24 hrs by two-fold serial dilution method; format: functional; settings: ATCC 13315, 24 h; how it was run: as §1
[4] = Antifungal activity against Candida utilis measured after 24 hrs by two-fold serial dilution method; format: functional; settings: Cyberlindnera jadinii; how it was run: as §1
Candida albicans = experiment: Antifungal activity against Candida albicans ATCC 76615 measured after 24 hrs by two-fold serial dilution method; format: functional; settings: ATCC 76615, 24 h; how it was run: as §1

SMILES | MIC80 [1] [µg/mL] | MIC (Escherichia coli) [µg/mL] | MIC (Salmonella typhi) [µg/mL] | MIC (Bacillus subtilis) [µg/mL] | MIC (Staphylococcus aureus [2]) [µg/mL] | MIC80 (Aspergillus flavus) [µg/mL] | MIC (Micrococcus luteus) [µg/mL] | MIC (Staphylococcus aureus [3]) [µg/mL] | MIC (Pseudomonas aeruginosa) [µg/mL] | MIC (Proteus vulgaris) [µg/mL] | MIC80 [4] [µg/mL] | MIC80 (Candida albicans) [µg/mL]
COc1ccc2cc3[n+](cc2c1OCc1nc2ccccc2n1Cc1ccc([N+](=O)[O-])cc1)CCc1cc2c(cc1-3)OCO2.[Cl-] | 128 | 32 | 256 | 512 | 64 | 64 | 32 | 512 | 512 | 32 | 32 | 128
COc1ccc2cc3[n+](cc2c1OCc1nc2ccccc2n1Cc1cccc(Cl)c1)CCc1cc2c(cc1-3)OCO2.[Cl-] | 512 | 512 | 256 | 512 | 512 | 32 | 16 | 512 | 256 | 128 | 16 | 512
O=C(N[C@H](CO)[C@H](O)c1ccc([N+](=O)[O-])cc1)C(Cl)Cl [CHLORAMPHENICOL] |  | 32 (≈ 99 µM) | 32 (≈ 99 µM) | 32 (≈ 99 µM) | 16 (≈ 49.5 µM) |  | 8 (≈ 24.8 µM) | 16 (≈ 49.5 µM) | 32 (≈ 99 µM) | 32 (≈ 99 µM) |  | 
CCCn1c(COc2c(OC)ccc3cc4[n+](cc23)CCc2cc3c(cc2-4)OCO3)nc2ccccc21.[Cl-] | 512 | 256 | 4 | 64 | 128 | 16 | 32 | 4 | 64 | 256 | 16 | 64
COc1ccc2cc3[n+](cc2c1OCc1nc2ccc(F)cc2[nH]1)CCc1cc2c(cc1-3)OCO2.[Cl-] | 256 | 32 | 16 | 256 | 8 | 32 | 16 | 512 | 256 | 16 | 64 | 512
COc1ccc2cc3[n+](cc2c1OCc1nc2ccccc2n1Cc1ccc(Cl)cc1)CCc1cc2c(cc1-3)OCO2.[Cl-] | 512 | 2 | 2 | 512 | 32 | 4 | 8 | 512 | 512 | 8 | 4 | 512
CCCCCCCCCCn1c(COc2c(OC)ccc3cc4[n+](cc23)CCc2cc3c(cc2-4)OCO3)nc2ccccc21.[Cl-] | 512 | 32 | 2 | 32 | 16 | 8 | 32 | 16 | 16 | 512 | 8 | 8
COc1ccc2cc3[n+](cc2c1OCc1nc2ccccc2[nH]1)CCc1cc2c(cc1-3)OCO2.[Cl-] | 512 | 512 | 16 | 512 | 512 | 32 | 32 | 256 | 256 | 256 | 64 | 256
COc1ccc2cc3[n+](cc2c1OCc1nc2ccccc2n1Cc1ccc(Cl)cc1Cl)CCc1cc2c(cc1-3)OCO2.[Cl-] | 512 | 16 | 16 | 512 | 64 | 16 | 16 | 4 | 32 | 8 | 2 | 512
